Converted amounts (≈) assume the structure as drawn.
Assays:
[1] = system: Cryptococcus neoformans; experiment: Antifungal activity against Cryptococcus neoformans H99 measured after 24 to 72 hrs; format: functional; conditions: var grubii H99
Procedure, shortened: (§1)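 Modified CLSI broth microdilution with inoculum per M27A3. Compounds were serially diluted 32 to 0.03 μg/mL. Media: C. neoformans in HEPES-buffered YNB without amino acids (pH 7.0, 2% glucose); Candida strains in YNB without ammonium sulfate or amino acids plus 1% asparagine (pH 7.0, 2% glucose); A. fumigatus in RPMI (pH 7.0, 2% glucose).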

[2] = system: Cryptococcus neoformans; experiment: Fungicidal activity against Cryptococcus neoformans H99 measured after 24 hrs by time-kill assay; format: functional, var grubii H99
Procedure, shortened: (§2)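 Overnight C. neoformans washed in PBS and resuspended in HEPES-buffered YNB, pH 7.4. 2 × 10⁴ cells exposed to a range of drug concentrations in 10 mL with 0.5% DMSO final, at 37°C, 5% CO₂, shaking at 200 rpm. Aliquots sampled over 96 h, diluted and plated on YPD; CFU counted after 48 h at 30°C.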

[3] = system: A549; experiment: Cytotoxicity against human A549 cells after 24 to 48 hrs by MTT assay; format: functional; conditions: read-out: LD50 (the source's name)
Procedure, shortened: (§3)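 A549 and HepG2 kept in DMEM with 10% FBS and 1% pen-strep. At passage 7, seeded at 10⁵ cells/well and allowed to adhere 14 h. Compound added at 0.03–128 μg/mL, untreated wells as controls. Incubation 37°C, 5% CO₂ for 24 or 48 h. MTT (5 mg/mL in PBS) added for 4 h, formazan dissolved in DMSO, OD570.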

[4] = system: HepG2; experiment: Cytotoxicity against human HepG2 cells after 24 to 48 hrs by MTT assay; format: functional; conditions: read-out: LD50 (the source's name); procedure, shortened: as §3
[5] = Selectivity index, ratio of LD50 for human A549 cells to MIC80 for Cryptococcus neoformans H99; format: toxicity; conditions: read-out: Selectivity Index
Procedure, shortened: (§4)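 SI = LD₅₀/MIC₈₀. Cytotoxicity: A549 or HepG2 cells (DMEM, 10% FBS, passage 7, 10⁵ cells/well) adhered 14 h, then exposed to 0.03–128 μg/mL for 24 or 48 h at 37°C, 5% CO₂; MTT 4 h, formazan dissolved in DMSO, read at 570 nm. MIC₈₀ against C. neoformans from broth microdilution in HEPES-buffered YNB, pH 7.0.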

[6] = Selectivity index, ratio of LD50 for human HepG2 cells to MIC80 for Cryptococcus neoformans H99; format: toxicity; conditions: read-out: Selectivity Index; procedure, shortened: as §4
[7] = system: Cryptococcus neoformans; experiment: Antifungal activity against Cryptococcus neoformans H99 assessed as FICI in presence of fluconazole; format: functional, var grubii H99
Procedure, shortened: (§5)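 Checkerboard combination scored by fractional inhibitory concentration index. Acylhydrazone serially diluted 16 to 0.015 μg/mL (11 dilutions). Partner drug in seven dilutions: fluconazole 12 to 0.19 μg/mL, amphotericin B 5 to 0.078 μg/mL, caspofungin, itraconazole or voriconazole 8 to 0.007 μg/mL.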

[8] = system: Candida albicans; experiment: Antifungal activity against Candida albicans measured after 24 to 72 hrs; format: functional; procedure, shortened: as §1
[9] = system: [Candida] auris; experiment: Antifungal activity against Candida auris measured after 24 to 72 hrs; format: functional; conditions: Candidozyma auris; procedure, shortened: as §1
[10] = system: Pichia kudriavzevii; experiment: Antifungal activity against Candida krusei measured after 24 to 72 hrs; format: functional
Procedure, shortened: (§6)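 MIC by modified CLSI broth microdilution. Candida strains grown in YNB without ammonium sulfate or amino acids with 1% asparagine, pH 7.0, 2% glucose. Inoculum per CLSI M27A3. Compound serially diluted 32 to 0.03 μg/mL. Incubation 37°C, 5% CO₂, 24–72 h, then OD450. MIC80 taken as the lowest concentration giving 80% growth inhibition versus untreated control.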

[11] = system: Pichia kudriavzevii; experiment: Antifungal activity against multi-drug resistant Candida krusei measured after 24 to 72 hrs; format: functional; procedure, shortened: as §6
[12] = system: Candida parapsilosis; experiment: Antifungal activity against Candida parapsilosis measured after 24 to 72 hrs; format: functional; conditions: Lodderomyces parapsilosis; procedure, shortened: as §1
[13] = system: Aspergillus fumigatus; experiment: Antifungal activity against Aspergillus fumigatus measured after 24 to 72 hrs; format: functional; procedure, shortened: as §1
[14] = system: Candida albicans; experiment: Antifungal activity against Candida albicans assessed as FICI in presence of fluconazole; format: functional; procedure, shortened: as §5
[15] = system: Pichia kudriavzevii; experiment: Antifungal activity against Candida krusei 6258 assessed as FICI in presence of fluconazole; format: functional; procedure, shortened: as §5
[16] = system: [Candida] auris; experiment: Antifungal activity against Candida auris assessed as FICI in presence of fluconazole; format: functional, Candidozyma auris; procedure, shortened: as §5
[17] = system: Candida parapsilosis; experiment: Antifungal activity against Candida parapsilosis assessed as FICI in presence of fluconazole; format: functional; procedure, shortened: as §5
[18] = system: Aspergillus fumigatus; experiment: Antifungal activity against Aspergillus fumigatus assessed as FICI in presence of fluconazole; format: functional; procedure, shortened: as §5
[19] = system: Cryptococcus neoformans; experiment: Antifungal activity against Cryptococcus neoformans H99 assessed as FICI in presence of voriconazole; format: functional, var grubii H99; procedure, shortened: as §5
[20] = system: Candida albicans; experiment: Antifungal activity against Candida albicans assessed as FICI in presence of voriconazole; format: functional; procedure, shortened: as §5
[21] = system: Pichia kudriavzevii; experiment: Antifungal activity against fluconazole-resistant Candida krusei assessed as FICI in presence of voriconazole; format: functional
Procedure, shortened: (§7)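 Checkerboard in 96-well plate. Test compound diluted 16 to 0.015 μg/mL (11 dilutions) against the partner drug in seven dilutions: fluconazole 12 to 0.19 μg/mL, caspofungin, itraconazole or voriconazole 8 to 0.007 μg/mL. Fractional inhibitory concentration index (FICI) calculated from the combinations.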

[22] = system: Pichia kudriavzevii; experiment: Antifungal activity against Candida krusei 6258 assessed as FICI in presence of voriconazole; format: functional; procedure, shortened: as §5
[23] = system: [Candida] auris; experiment: Antifungal activity against Candida auris assessed as FICI in presence of voriconazole; format: functional, Candidozyma auris; procedure, shortened: as §5
[24] = system: Candida parapsilosis; experiment: Antifungal activity against Candida parapsilosis assessed as FICI in presence of voriconazole; format: functional; procedure, shortened: as §5
[25] = system: Aspergillus fumigatus; experiment: Antifungal activity against Aspergillus fumigatus assessed as FICI in presence of voriconazole; format: functional; procedure, shortened: as §5
[26] = system: Cryptococcus neoformans; experiment: Antifungal activity against Cryptococcus neoformans H99 assessed as FICI in presence of itraconazole; format: functional, var grubii H99; procedure, shortened: as §5
[27] = system: Candida albicans; experiment: Antifungal activity against Candida albicans assessed as FICI in presence of itraconazole; format: functional; procedure, shortened: as §5
[28] = system: Pichia kudriavzevii; experiment: Antifungal activity against fluconazole-resistant Candida krusei assessed as FICI in presence of itraconazole; format: functional; procedure, shortened: as §7
[29] = system: Pichia kudriavzevii; experiment: Antifungal activity against Candida krusei 6258 assessed as FICI in presence of itraconazole; format: functional; procedure, shortened: as §5
[30] = system: [Candida] auris; experiment: Antifungal activity against Candida auris assessed as FICI in presence of itraconazole; format: functional, Candidozyma auris; procedure, shortened: as §5
[31] = system: Candida parapsilosis; experiment: Antifungal activity against Candida parapsilosis assessed as FICI in presence of itraconazole; format: functional; procedure, shortened: as §5
[32] = system: Aspergillus fumigatus; experiment: Antifungal activity against Aspergillus fumigatus assessed as FICI in presence of itraconazole; format: functional; procedure, shortened: as §5
[33] = system: Candida albicans; experiment: Antifungal activity against Candida albicans assessed as FICI in presence of caspofungin; format: functional; procedure, shortened: as §5
[34] = system: Pichia kudriavzevii; experiment: Antifungal activity against fluconazole-resistant Candida krusei assessed as FICI in presence of caspofungin; format: functional; procedure, shortened: as §7
[35] = system: Pichia kudriavzevii; experiment: Antifungal activity against Candida krusei 6258 assessed as FICI in presence of caspofungin; format: functional; procedure, shortened: as §5
[36] = system: [Candida] auris; experiment: Antifungal activity against Candida auris assessed as FICI in presence of caspofungin; format: functional, Candidozyma auris; procedure, shortened: as §5
[37] = system: Candida parapsilosis; experiment: Antifungal activity against Candida parapsilosis assessed as FICI in presence of caspofungin; format: functional; procedure, shortened: as §5
[38] = system: Cryptococcus neoformans; experiment: Antifungal activity against Cryptococcus neoformans H99 assessed as FICI in presence of amphotericin B; format: functional, var grubii H99; procedure, shortened: as §5
[39] = system: Cryptococcus neoformans; experiment: Fungicidal activity against Cryptococcus neoformans H99 measured up to 96 hrs by time-kill assay; format: functional, organism-based; conditions: var grubii H99; procedure, shortened: as §2
[40] = system: Cryptococcus neoformans; experiment: Fungicidal activity against Cryptococcus neoformans H99 measured after 12 hrs by time-kill assay; format: functional, var grubii H99; procedure, shortened: as §2

Compound | MIC80 [1] [µg/mL] | MFC100 [2] [µg/mL] | CC50 [3] [µg/mL] | CC50 [4] [µg/mL] | selectivity ratio [5] | selectivity ratio [6] | fractional inhibitory concentration index (FICI) [7] | MIC80 [8] [µg/mL] | MIC80 [9] [µg/mL] | MIC80 [10] [µg/mL] | MIC80 [11] [µg/mL] | MIC80 [12] [µg/mL] | MIC80 [13] [µg/mL] | fractional inhibitory concentration index (FICI) [14] | fractional inhibitory concentration index (FICI) [15] | fractional inhibitory concentration index (FICI) [16] | fractional inhibitory concentration index (FICI) [17] | fractional inhibitory concentration index (FICI) [18] | fractional inhibitory concentration index (FICI) [19] | fractional inhibitory concentration index (FICI) [20] | further results
O=C(N/N=C/c1cc(Br)cc(Br)c1O)c1ccc(Br)c(Br)c1 | 0.06 (≈ 0.108 µM) | 0.12 (≈ 0.216 µM) | 64 (≈ 115 µM) | 64 (≈ 115 µM) | 1070 | 1070 | 0.237 | > 16 | 16 (≈ 28.8 µM) | > 16 | 4 (≈ 7.2 µM) | 16 (≈ 28.8 µM) | > 16 | 0.563 | 1 | 1.001 | 2.015 | 2 | 0.247 | 0.271 | fractional inhibitory concentration index (FICI) [21]: 0.31; fractional inhibitory concentration index (FICI) [22]: 0.254; fractional inhibitory concentration index (FICI) [23]: 1.001; fractional inhibitory concentration index (FICI) [24]: 1.03; fractional inhibitory concentration index (FICI) [25]: 1.031; fractional inhibitory concentration index (FICI) [26]: 0.247; fractional inhibitory concentration index (FICI) [27]: 0.37; fractional inhibitory concentration index (FICI) [28]: 0.528; fractional inhibitory concentration index (FICI) [29]: 0.153; fractional inhibitory concentration index (FICI) [30]: 1.12; fractional inhibitory concentration index (FICI) [31]: 2.007; fractional inhibitory concentration index (FICI) [32]: 0.281; fractional inhibitory concentration index (FICI) [33]: 0.5; fractional inhibitory concentration index (FICI) [34]: 0.121; fractional inhibitory concentration index (FICI) [35]: 0.125; fractional inhibitory concentration index (FICI) [36]: 0.501; fractional inhibitory concentration index (FICI) [37]: 1.001; fractional inhibitory concentration index (FICI) [38]: 0.247; Activity [39]: Dose-dependent effect
O=C(N/N=C/c1ccc(Br)cc1O)c1cc(Br)cc(Br)c1O | 0.06 (≈ 0.122 µM) | 0.12 (≈ 0.243 µM) | 32 (≈ 64.9 µM) | 32 (≈ 64.9 µM) | 533 | 533 | 0.24 | 2 (≈ 4.06 µM) | 0.5 (≈ 1.01 µM) | 0.25 (≈ 0.507 µM) | 0.25 (≈ 0.507 µM) | 2 (≈ 4.06 µM) | 4 (≈ 8.11 µM) | 2 | 0.501 | 0.531 | 1.015 | 2 | 0.24 | 0.375 | MFC100 [40]: 0.12 µg/mL (≈ 0.243 µM); fractional inhibitory concentration index (FICI) [21]: 0.018; fractional inhibitory concentration index (FICI) [22]: 0.129; fractional inhibitory concentration index (FICI) [23]: 0.252; fractional inhibitory concentration index (FICI) [24]: 0.135; fractional inhibitory concentration index (FICI) [25]: 0.188; fractional inhibitory concentration index (FICI) [26]: 0.247; fractional inhibitory concentration index (FICI) [27]: 0.188; fractional inhibitory concentration index (FICI) [28]: 0.023; fractional inhibitory concentration index (FICI) [29]: 0.183; fractional inhibitory concentration index (FICI) [30]: 0.18; fractional inhibitory concentration index (FICI) [31]: 0.508; fractional inhibitory concentration index (FICI) [32]: 1.016; fractional inhibitory concentration index (FICI) [33]: 0.508; fractional inhibitory concentration index (FICI) [35]: 2.002; fractional inhibitory concentration index (FICI) [36]: 2; fractional inhibitory concentration index (FICI) [37]: 2; fractional inhibitory concentration index (FICI) [38]: 0.261; Activity [39]: Dose-dependent effect

From ChEMBL document CHEMBL4334465, “SAR Studies on Aromatic Acylhydrazone-Based Inhibitors of Fungal Sphingolipid Synthesis as Next-Generation Antifungal Agents” (J Med Chem, 2019)
